Experimental findings from ChEMBL document CHEMBL1151703, “Irreversible inhibition of dihydrodipicolinate synthase by 4-oxo-heptenedioic acid analogues” (Bioorg Med Chem, 2008) are described below.

SMILES strings stand for the structures. Calls of active or inactive are those of the source. The calls are words filed in the database; no cut-off is given here.

Test [1] has as its target T1, 4-hydroxy-tetrahydrodipicolinate synthase (Escherichia coli K-12, UniProt P0A6L2).
T1 sequence (P0A6L2 whole entry): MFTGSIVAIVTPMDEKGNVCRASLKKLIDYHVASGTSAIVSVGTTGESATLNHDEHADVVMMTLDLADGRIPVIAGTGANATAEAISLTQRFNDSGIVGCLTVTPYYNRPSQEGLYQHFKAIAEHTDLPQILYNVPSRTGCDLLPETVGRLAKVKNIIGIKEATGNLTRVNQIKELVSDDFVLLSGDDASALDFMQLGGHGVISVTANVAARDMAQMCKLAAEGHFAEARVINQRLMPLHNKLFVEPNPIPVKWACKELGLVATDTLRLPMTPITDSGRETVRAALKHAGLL
In words: Inhibition of Escherichia coli DHDPS.

For test [2], the target named is T2, 4-hydroxy-tetrahydrodipicolinate synthase (Escherichia coli K-12) (UniProt P0A6L2).
T2 sequence (whole entry): T1 sequence (P0A6L2 whole entry)
In words: Inactivation of Escherichia coli recombinant DHDPS. The gist of the method: (§1)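 Recombinant E. coli DHDPS, purified, pre-incubated with inhibitor for various times before activity measurement in a coupled assay with E. coli DHDPR (modified coupled assay) at 30 °C; inhibitor range 0.1–250 mM across compounds. Each decay curve was fitted to give kobs; kobs versus [I] was fitted to give kinact and Ki(app); the second-order rate constant is kinact/Ki(app).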

In test [3] the target is T2, 4-hydroxy-tetrahydrodipicolinate synthase (Escherichia coli K-12). Briefly: Ratio of Kinact to Ki(app) for Escherichia coli recombinant DHDPS. The method in brief:
as §1

Test [4] deals with T1, 4-hydroxy-tetrahydrodipicolinate synthase. In words: (§2) Inhibition of Escherichia coli recombinant DHDPS overexpressed with DHDPR assessed as residual activity by modified coupled assay. As to conditions: read-out: Ki(app). The method in brief: as §1
Test [5] deals with T2, 4-hydroxy-tetrahydrodipicolinate synthase (Escherichia coli K-12). Described as §2. As to conditions: TDE = time-dependent effect. The gist of the method:
as §1

Test [6] is described as follows: Inhibition of succinyl co-transferase. To be noted: read-out: Ki(app).
Test [7] concerns the target T3, 4-hydroxy-tetrahydrodipicolinate synthase (Bacillus subtilis (strain 168), UniProt Q04796).
T3 sequence (Q04796 whole entry): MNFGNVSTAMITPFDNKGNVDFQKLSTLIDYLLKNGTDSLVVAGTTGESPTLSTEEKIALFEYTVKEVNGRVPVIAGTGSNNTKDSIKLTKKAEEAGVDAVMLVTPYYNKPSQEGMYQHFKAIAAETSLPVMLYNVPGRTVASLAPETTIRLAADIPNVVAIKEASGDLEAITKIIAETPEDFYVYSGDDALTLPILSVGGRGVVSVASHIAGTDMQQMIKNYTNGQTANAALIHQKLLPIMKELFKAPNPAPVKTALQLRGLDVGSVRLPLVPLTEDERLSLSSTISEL
In words: Inhibition of Bacillus subtilis DHDPS.

For test [8], the target named is T2, 4-hydroxy-tetrahydrodipicolinate synthase (Escherichia coli K-12). Briefly: Inhibition of Escherichia coli recombinant DHDPS overexpressed with DHDPR assessed as residual activity at 2 mM within 6 min by modified coupled assay. The method in brief:
as §1

In test [1], `CCCC(=O)C(=O)O` showed a Ki of 700 µM.

As for `O=C(O)/C=C/C(=O)CCC(=O)O`, the Kinact in test [2] was 4.1 ×10⁻³ /s. In test [3], the Ratio worked out at 0.12 M⁻¹ s⁻¹. Besides, in test [4], the Ki came to 32.4 mM. Also, the Activity result in test [5] was “tde”.

Take `O=C(O)/C=C/C(=O)/C=C/C(=O)O`: the Kinact in test [2] was determined as 1.9 ×10⁻³ /s. For the same compound, the Ratio in test [3] was determined as 1.2 M⁻¹ s⁻¹. For the same compound, the Ki in test [6] is 530 µM; in test [4], 1.63 mM. For the same compound, the Activity result in test [5] was “tde”.

As to `O=C(O)C(=O)CCCC(=O)C(=O)O`, the Ki in test [7] was found to be 160 µM.

With `CCOC(=O)/C=C/C(=O)CCC(=O)OCC`, the Kinact in test [2] is 1.2 ×10⁻³ /s. Further, the Ratio in test [3] was 0.11 M⁻¹ s⁻¹. Moreover, the Ki in test [4] was determined as 10.9 mM. Further, the Activity result in test [5] was “tde”.

For `O=CC(=O)O` [GLYOXYLATE], the Ki in test [1] was determined as 16 µM.

In test [1], `CCC(=O)C(=O)O` yielded a Ki of 830 µM.

Turning to `CCOC(=O)/C=C/C(=O)/C=C/C(=O)OCC`, the Kinact in test [2] came to 29 ×10⁻³ /s. Also, in test [8], the outcome was Active. Besides, in test [3], the Ratio stood at 5.9 M⁻¹ s⁻¹. Also, the Ki in test [4] is 4.95 mM.

As for `O=C(O)C(=O)CF`, the Ki in test [1] is 220 µM.
